Converted amounts (≈) assume the structure as drawn.

One test relates to Staphylococcus aureus. The experiment in a line: Antibacterial activity against Staphylococcus aureus ACH-0204 isolate with gyrA Ser84Leu mutant after 24 hrs by broth microdilution method.
Conditions: not given
Type of test: functional. In short, it runs like this:
(§1)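 Broth microdilution per CLSI guidelines. MIC taken as the lowest concentration preventing visible growth at 24 h. Each MIC determined at least twice.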
As to `COc1c(-c2cc(C)nc(C)c2)c(F)cc2c(=O)c3c(=O)[nH]sc3n(C3CC3)c12`, it took 0.016 µg/mL (≈ 0.0389 µM) to inhibit growth (MIC).

For a further test, the system named is Staphylococcus aureus. The experiment in a line: Antibacterial activity against Staphylococcus aureus ATCC 33591 isolate after 24 hrs by broth microdilution method. Type of test: functional. The note with it: ATCC 33591, 24 h. In a few lines: as §1
Consider `COc1c(-c2cc(C)nc(C)c2)c(F)cc2c(=O)c3c(=O)[nH]sc3n(C3CC3)c12`, for which the MIC turned out to be 4 ng/mL (≈ 0.00972 µM).

The next test concerns Staphylococcus aureus. The experiment in a line: Antibacterial activity against Staphylococcus aureus ACH-0216 isolate with grlA Ser80Phe mutant after 24 hrs by broth microdilution method. Type of test: functional.
Conditions: not given
In short, it runs like this:
as §1
`COc1c(-c2cc(C)nc(C)c2)c(F)cc2c(=O)c3c(=O)[nH]sc3n(C3CC3)c12` registered an MIC of 8 ng/mL (≈ 0.0194 µM).

In a further test the test system is Staphylococcus aureus. The experiment in a line: Antibacterial activity against Staphylococcus aureus ACH-0218 isolate with grlA Glu84Lys mutant after 24 hrs by broth microdilution method. Type of test: functional.
Conditions: not given
In short, it runs like this:
as §1
Consider `COc1c(-c2cc(C)nc(C)c2)c(F)cc2c(=O)c3c(=O)[nH]sc3n(C3CC3)c12`, for which the MIC came out at 4 ng/mL (≈ 0.00972 µM).

Another test has as its system Staphylococcus aureus. The experiment in a line: Antibacterial activity against Staphylococcus aureus ACH-0186 isolate with gyrA Ser84Leu and grlA Ser80Phe, Ala116Val mutant after 24 hrs by broth microdilution method. Type of test: functional.
Conditions: not given
Consider `COc1c(-c2cc(C)nc(C)c2)c(F)cc2c(=O)c3c(=O)[nH]sc3n(C3CC3)c12`, for which the MIC worked out at 0.25 µg/mL (≈ 0.608 µM).

A further test relates to Staphylococcus aureus. The experiment in a line: Antibacterial activity against Staphylococcus aureus ACH-0206 isolate with gyrA Ser84Leu mutant after 24 hrs by broth microdilution method. Type of test: functional.
Conditions: not given
In short, it runs like this: as §1
Compound `COc1c(-c2cc(C)nc(C)c2)c(F)cc2c(=O)c3c(=O)[nH]sc3n(C3CC3)c12` came in with an MIC of 0.015 µg/mL (≈ 0.0365 µM).

The test system of another test is Staphylococcus aureus. Kind of test: Antibacterial activity against Staphylococcus aureus ACH-0221 isolate with gyrA Ser84Leu mutant after 24 hrs by broth microdilution method. Type of test: functional.
Conditions: not given
In a few lines:
as §1
Consider `COc1c(-c2cc(C)nc(C)c2)c(F)cc2c(=O)c3c(=O)[nH]sc3n(C3CC3)c12`, for which the MIC was 0.03 µg/mL (≈ 0.0729 µM).

The test system of a further test is Staphylococcus aureus. The experiment in a line: Antibacterial activity against Staphylococcus aureus BSA643 isolate with gyrA Ser84Leu and grlA Ser80Tyr, Glu84Gly mutant after 24 hrs by broth microdilution method. Type of test: functional.
Conditions: not given
Compound `COc1c(-c2cc(C)nc(C)c2)c(F)cc2c(=O)c3c(=O)[nH]sc3n(C3CC3)c12` registered an MIC of 0.125 µg/mL (≈ 0.304 µM).

Another test concerns Staphylococcus aureus. Kind of test: Antibacterial activity against Staphylococcus aureus ACH-0201 isolate with gyrA Ser84Leu, Glu88Val and grlA Ser80Phe, Ala116Val mutant after 24 hrs by broth microdilution method. Type of test: functional.
Conditions: not given
As for `COc1c(-c2cc(C)nc(C)c2)c(F)cc2c(=O)c3c(=O)[nH]sc3n(C3CC3)c12`, 1 µg/mL (≈ 2.43 µM) was the least that counted as inhibitory (MIC).

Another test relates to Staphylococcus aureus. The experiment in a line: Antibacterial activity against Staphylococcus aureus ACH-0231 isolate with gyrA Ser84Leu, Glu88Lys and grlA Ser80Tyr, Glu84Gly mutant after 24 hrs by broth microdilution method.
Conditions: not given
Type of test: functional.
Turning to `COc1c(-c2cc(C)nc(C)c2)c(F)cc2c(=O)c3c(=O)[nH]sc3n(C3CC3)c12`, the MIC is 1 µg/mL (≈ 2.43 µM).

In a further test the test system is Staphylococcus aureus. Kind of test: Antibacterial activity against Staphylococcus aureus ATCC 700699 isolate with gyrA Ser84Leu, Glu409Lys and grlA Ser80Phe mutant after 24 hrs by broth microdilution method. Type of test: functional. The note with it: ATCC 700699, 24 h.
On to `COc1c(-c2cc(C)nc(C)c2)c(F)cc2c(=O)c3c(=O)[nH]sc3n(C3CC3)c12`, for which it took 0.125 µg/mL (≈ 0.304 µM) to inhibit growth (MIC).

The next test deals with Staphylococcus aureus. Kind of test: Antibacterial activity against Staphylococcus aureus BSA678 isolate with gyrA Ser84Leu, Ser85Pro and grlA Ser80Phe, Glu84Lys mutant after 24 hrs by broth microdilution method.
Conditions: not given
As to `COc1c(-c2cc(C)nc(C)c2)c(F)cc2c(=O)c3c(=O)[nH]sc3n(C3CC3)c12`, it took 0.5 µg/mL (≈ 1.22 µM) to inhibit growth (MIC).

A further test has as its system Staphylococcus aureus. The experiment in a line: (§2) Antibacterial activity against Staphylococcus aureus ACH-0129 isolate with gyrA Ser84Leu, Glu88Val and grlA Ser80Phe, Ala116Val mutant after 24 hrs by broth microdilution method. Type of test: functional.
Conditions: not given
Compound `COc1c(-c2cc(C)nc(C)c2)c(F)cc2c(=O)c3c(=O)[nH]sc3n(C3CC3)c12` gave an MIC of 0.5 µg/mL (≈ 1.22 µM).

For a further test, the system named is Staphylococcus aureus. The experiment in a line: Antibacterial activity against Staphylococcus aureus ACH-0126 isolate with gyrA Ser84Leu and grlA Ser80Phe mutant after 24 hrs by broth microdilution method. Type of test: functional.
Conditions: not given
Compound `COc1c(-c2cc(C)nc(C)c2)c(F)cc2c(=O)c3c(=O)[nH]sc3n(C3CC3)c12` showed an MIC of 0.125 µg/mL (≈ 0.304 µM).

In the next test the target is DNA gyrase subunit A (Staphylococcus aureus, UniProt P20831, S84L). Kind of test: Inhibition of Staphylococcus aureus DNA gyrase gyrA S84L mutant supercoiling activity assessed as effect on conversion of relaxed pBR322 DNA to supercoiled form.
Conditions: not given
For the compound `COc1c(-c2cc(C)nc(C)c2)c(F)cc2c(=O)c3c(=O)[nH]sc3n(C3CC3)c12`, the IC50 came out at 21.5 µM.

For the next test, the system named is Staphylococcus aureus. Kind of test: Antibacterial activity against Staphylococcus aureus ATCC 29213 after 24 hrs by broth microdilution method. Type of test: functional. As to conditions: ATCC 29213, 24 h. In short, it runs like this:
as §1
The compound `COc1c(-c2cc(C)nc(C)c2)c(F)cc2c(=O)c3c(=O)[nH]sc3n(C3CC3)c12` came in with an MIC of 4 ng/mL (≈ 0.00972 µM).

The next test deals with Staphylococcus aureus. The experiment in a line: Antibacterial activity against Staphylococcus aureus NY2746 isolate with gyrA Ser84Leu and grlA Ser80Phe mutant after 24 hrs by broth microdilution method. Type of test: functional.
Conditions: not given
Compound `COc1c(-c2cc(C)nc(C)c2)c(F)cc2c(=O)c3c(=O)[nH]sc3n(C3CC3)c12` gave an MIC of 0.25 µg/mL (≈ 0.608 µM).

System in another test: not listed separately
Kind of test: Inhibition of Staphylococcus aureus wild-type topoisomerase 4 decatenation activity assessed as unlinking of DNA microcircles from kinetoplast DNA.
Conditions: not given
In a few lines:
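S. aureus topo IV reconstituted from His-purified recombinant GrlA and GrlB (E. coli BL21(DE3)pLysS expression), mixed 1:1 molar on ice 10 min. 0.1 μg catenated kDNA with 2 U enzyme, 30 min at 37°C in 1 mM ATP, 5 mM DTT, 5 mM MgCl2, 50 μg/ml BSA, 50 mM Tris-HCl pH 7.5, 250 mM potassium glutamate. Products on 1% agarose gel, ethidium-stained, quantitated; IC50 by nonlinear regression.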
On to `COc1c(-c2cc(C)nc(C)c2)c(F)cc2c(=O)c3c(=O)[nH]sc3n(C3CC3)c12`, for which the IC50 was determined as 800 nM.

For a further test, the system named is Staphylococcus aureus. Kind of test: Antibacterial activity against Staphylococcus aureus ACH-0141 isolate with gyrA Ser84Leu, Glu88Val and grlA Ser80Phe, Ala116Val mutant after 24 hrs by broth microdilution method. Type of test: functional.
Conditions: not given
For `COc1c(-c2cc(C)nc(C)c2)c(F)cc2c(=O)c3c(=O)[nH]sc3n(C3CC3)c12`, the MIC came to 2 µg/mL (≈ 4.86 µM).

Another test deals with Staphylococcus aureus. Kind of test: Antibacterial activity against Staphylococcus aureus ACH-0210 isolate with gyrA Ser84Leu and grlA Ser80Phe mutant after 24 hrs by broth microdilution method. Type of test: functional.
Conditions: not given
For the compound `COc1c(-c2cc(C)nc(C)c2)c(F)cc2c(=O)c3c(=O)[nH]sc3n(C3CC3)c12`, the lowest concentration to inhibit growth (MIC) was 0.125 µg/mL (≈ 0.304 µM).

A further test deals with Staphylococcus aureus. Described as §2. Type of test: functional.
Conditions: not given
With `COc1c(-c2cc(C)nc(C)c2)c(F)cc2c(=O)c3c(=O)[nH]sc3n(C3CC3)c12`, the MIC worked out at 0.5 µg/mL (≈ 1.22 µM).

System in another test: not listed separately
Kind of test: Inhibition of Staphylococcus aureus […] topoisomerase 4 grlA S80F mutant decatenation activity assessed as unlinking of DNA microcircles from kinetoplast DNA.
Conditions: not given
In a few lines:
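Recombinant S. aureus GrlA (Ser80Phe) and GrlB were mixed 1:1 molar on ice for 10 min. kDNA (0.1 μg) with 2 U enzyme, 30 min at 37°C, in 1 mM ATP, 5 mM MgCl2, 250 mM K-glutamate, 50 mM Tris pH 7.5. Reactions stopped with EDTA, run on 1% agarose-TBE and ethidium-stained, minicircles quantitated. IC50 by nonlinear regression.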
For `COc1c(-c2cc(C)nc(C)c2)c(F)cc2c(=O)c3c(=O)[nH]sc3n(C3CC3)c12`, the IC50 was 9.3 µM.

In a further test the test system is Staphylococcus aureus. Kind of test: Antibacterial activity against Staphylococcus aureus ACH-0203 isolate with gyrA Ser84Leu and grlA Ser80Phe, Ala116Val mutant after 24 hrs by broth microdilution method. Type of test: functional.
Conditions: not given
In short, it runs like this:
as §1
Compound `COc1c(-c2cc(C)nc(C)c2)c(F)cc2c(=O)c3c(=O)[nH]sc3n(C3CC3)c12` came in with a minimum inhibitory concentration (MIC) of 1 µg/mL (≈ 2.43 µM).

The test system of another test is Staphylococcus aureus. The experiment in a line: Antibacterial activity against Staphylococcus aureus ACH-0192 isolate with gyrA Ser84Leu and grlA Ser80Phe, Ala116Val mutant after 24 hrs by broth microdilution method. Type of test: functional.
Conditions: not given
With `COc1c(-c2cc(C)nc(C)c2)c(F)cc2c(=O)c3c(=O)[nH]sc3n(C3CC3)c12`, inhibition of growth (MIC) required 1 µg/mL (≈ 2.43 µM).

For the origin of these results see ChEMBL document CHEMBL1157373, “Dual targeting of DNA gyrase and topoisomerase IV: target interactions of heteroaryl isothiazolones in Staphylococcus aureus” (Antimicrob Agents Chemother, 2007).
